Data set [1] deals with Plasmodium berghei. Briefly: Antimalarial activity against Plasmodium berghei infected Swiss mice (Mus musculus) by intraperitoneal dose. It is filed as functional. Particulars: ip. An outline of the steps: (§1)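 Infected mice dosed i.p. once daily for 4 days, with the first dose 1 h after i.p. inoculation with parasites. ED50 is the dose giving 50% inhibition of parasite growth versus vehicle-treated controls (equal volume of vehicle), read from a plot of activity (% of control) against log dose. P. berghei is the sensitive strain and P. yoelii nigeriensis the multidrug-resistant strain.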

In data set [2] the test system is Plasmodium falciparum. Nature of the data set: Antimalarial activity against chloroquine-resistant Plasmodium falciparum W2. It is filed as functional, organism-based.
Data set [3] has as its system Mastomys coucha. Nature of the data set: Toxicity against Mastomys coucha assessed as methemoglobin levels at 15 mg/kg after 3 days. The note with it: in vivo, 72 h. The class given is organism-based. Further details: dose 15 mg/kg. An outline of the steps: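 Mastomys coucha dosed at 15 mg/kg per day for 3 days, then blood methemoglobin measured as % MetHb. A vehicle group served as control. Values are mean±SEM per group from a set of three experiments.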

Data set [4] relates to Plasmodium yoelii nigeriensis. Briefly: Antimalarial activity against Plasmodium yoelii nigeriensis infected Swiss mice (Mus musculus) by intraperitoneal dose. The note with it: ip. The class given is functional. An outline of the steps:
as §1

Data set [5] can be described thus: Therapeutic index, ratio of LD50 for Swiss mice (Mus musculus) to […] for Plasmodium berghei infected Swiss mice (Mus musculus). The note with it: read-out: Ratio LD50/ED50. An outline of the steps:
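Ratio of acute LD50 to P. berghei ED50 in mice. LD50: one injection into four non-infected random-bred Swiss mice, deaths scored at 10 days. ED50: i.p. dosing once daily for 4 days, starting 1 h after i.p. parasite inoculation. Parasite growth inhibition is taken against vehicle-treated controls, and the value is read from % of control versus log dose.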

A short description of data set [6]: Toxicity in Swiss mouse after 10 days. It is filed as organism-based. The note with it: in vivo. A digest of the protocol: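 Acute toxicity: a single drug injection into four non-infected random-bred Swiss mice, with deaths recorded 10 days after injection.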

By ED50 is commonly meant the dose that gives a 50% effect, or the effect in half of the subjects. The IC50 is the concentration needed to halve the response being measured. As usually defined, the LD50 is the dose at which mortality reaches 50%. A low value points to a more toxic substance. With `CCOc1cc(NC(C)(C)CCCN)c2ncccc2n1`, the ED50 in data set [1] came to 0.95 mg/kg; in data set [4], 0.89 mg/kg. This molecule also had a 50% inhibitory concentration (IC50) in data set [2] of 77 nM. In addition, in data set [3], the Activity is on record as -0.12%. Besides, the selectivity ratio in data set [5] is 163. The same molecule registered an LD50 at 240 h in data set [6] of 155 mg/kg.

Take `CCOc1cc(NC2(CCCN)CC2)c2nc(OC)ccc2n1`: the ED50 in data set [1] stood at 0.72 mg/kg; in data set [4], 0.65 mg/kg. In addition, the IC50 in data set [2] was 45 nM. In data set [3], the Activity was -0.1%. The selectivity ratio in data set [5] was greater than 278. Further, the LD50 at 240 h in data set [6] was greater than 200 mg/kg.

Turning to `CCOc1cc(NC2(CCCN)CC2)c2nc(C(F)(F)F)ccc2n1`, the ED50 is 0.75 mg/kg in data set [1] and 0.68 mg/kg in data set [4]. The molecule further came in with an IC50 in data set [2] of 58 nM. Also, in data set [3], the Activity is listed as 0.095%. In data set [5], the selectivity ratio was greater than 267. The molecule further came in with an LD50 at 240 h in data set [6] greater than 200 mg/kg.

Regarding `CC(C)Oc1cc(NC2(CCCN)CC2)c2nc(C(F)(F)F)ccc2n1`, the ED50 in data set [1] is 0.26 mg/kg; in data set [4] it was 0.23 mg/kg. In data set [2], this molecule showed an IC50 of 55 nM. In addition, the Activity in data set [3] is listed as 0.14%. Also, the selectivity ratio in data set [5] was greater than 769. This molecule also displayed an LD50 at 240 h in data set [6] greater than 200 mg/kg.

In the case of `CC(C)Oc1cc(NC(C)(C)CCCN)c2ncccc2n1`, the ED50 was 0.33 mg/kg in data set [1] and 0.28 mg/kg in data set [4]. Moreover, the IC50 in data set [2] stood at 110 nM. In data set [3], the Activity is -0.15%. Further, the selectivity ratio in data set [5] came to 506. Also, in data set [6], the LD50 at 240 h came to 167 mg/kg.

With `CCOc1cc(NC2(CCCN)CC2)c2ncccc2n1`, the values for the median effective dose (ED50) in data set [1] and in data set [4] were 0.88 mg/kg and 1 mg/kg, respectively. The molecule also had an IC50 in data set [2] of 72 nM. The Activity in data set [3] is -0.12%. In addition, the selectivity ratio in data set [5] was found to be 183. Moreover, the LD50 at 240 h in data set [6] turned out to be 161 mg/kg.

In the case of `CC(C)Oc1cc(NC2(CCCN)CC2)c2ncccc2n1`, the median effective dose (ED50) was 0.29 mg/kg in data set [1] and 0.38 mg/kg in data set [4]. Besides, the IC50 in data set [2] amounted to 100 nM. The Activity in data set [3] is listed as -0.1%. Also, in data set [5], the selectivity ratio turned out to be 603. This molecule came in with an LD50 at 240 h in data set [6] of 175 mg/kg.

For the molecule `COc1cc(NC2(CCCN)CC2)c2ncccc2n1`, the ED50 was 1.6 mg/kg in data set [1] and 1.4 mg/kg in data set [4]. Besides, it took 57 nM to reach half-maximal inhibition in data set [2] (IC50). The Activity in data set [3] was determined as 0.1%. In addition, the selectivity ratio in data set [5] came to 91. Besides, in data set [6], the LD50 at 240 h came to 145 mg/kg.

As to `COc1ccc2nc(OC(C)C)cc(NC3(CCCN)CC3)c2n1`, the ED50 in data set [1] stood at 0.31 mg/kg; in data set [4], 0.41 mg/kg. This molecule registered an IC50 in data set [2] of 47 nM. Moreover, the Activity in data set [3] is given as -0.12%. The selectivity ratio in data set [5] is greater than 645. Further, the LD50 at 240 h in data set [6] was greater than 200 mg/kg.

In the case of `COc1cc(NC(C)(C)CCCN)c2nc(C(F)(F)F)ccc2n1`, the figures for the median effective dose (ED50) in data set [1] and in data set [4] were 1.5 mg/kg and 1.7 mg/kg, respectively. In data set [2], the half-maximal inhibitory concentration (IC50) worked out at 21 nM. For the same molecule, the Activity in data set [3] was -0.11%. Also, the selectivity ratio in data set [5] was greater than 133. In data set [6], this molecule registered an LD50 at 240 h greater than 200 mg/kg.

In the case of `COc1cc(NC(C)(C)CCCN)c2nc(OC)ccc2n1`, the 50% effective dose (ED50) in data set [1] was 1.6 mg/kg; in data set [4] it was 2 mg/kg. The molecule also had a 50% inhibitory concentration (IC50) in data set [2] of 33 nM. For the same molecule, the Activity in data set [3] amounted to 0.13%. The selectivity ratio in data set [5] is greater than 125. This molecule also registered an LD50 at 240 h in data set [6] greater than 200 mg/kg.

`COc1cc(NC(C)(C)CCCN)c2ncccc2n1`: the ED50 in data set [1] came out at 1.8 mg/kg; in data set [4], 2.1 mg/kg. The molecule also gave an IC50 in data set [2] of 65 nM. Moreover, the Activity in data set [3] is recorded as 0.1%. Besides, the selectivity ratio in data set [5] was found to be 72. In addition, in data set [6], the LD50 at 240 h was 130 mg/kg.

The molecule `CCN(CC)CCCC(C)Nc1ccnc2cc(Cl)ccc12` (stereo unspecified) [CHLOROQUINE] came in with an ED50 in data set [1] of 2 mg/kg.

As to `COc1cc(NC(C)CCCN)c2ncccc2c1` (stereo unspecified) [PRIMAQUINE], in data set [2], the IC50 was greater than 10000 nM. Also, in data set [3], the Activity is 3.4%. The same molecule registered an LD50 at 240 h in data set [6] of 55 mg/kg.

The values are drawn from ChEMBL document CHEMBL1137548, “Synthesis and evaluation of naphthyridine compounds as antimalarial agents” (Bioorg Med Chem Lett, 2007).
